Reference: ChEMBL document CHEMBL1154808, “Synthesis, characterization and biological activities of some new benzo[b]thiophene derivatives” (2010)
≈ marks a conversion by molar mass, not a printed value.

How the values were obtained:
Format in all cases: functional
Escherichia coli = assay: Antibacterial activity against Escherichia coli after 16 to 18 hrs by serial dilution method
Method in brief: (§1)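 Compounds were dissolved in DMF and serially diluted. A standard drop of the prepared culture was added to each dilution, and tubes were incubated for 16–18 h at 37 °C. MIC was read as the highest dilution that stayed clear with no turbidity, determined separately for each organism. Candida albicans was tested by the same procedure.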

Bacillus subtilis = assay: Antibacterial activity against Bacillus subtilis after 16 to 18 hrs by serial dilution method; method in brief: as §1
Pseudomonas aeruginosa = assay: Antibacterial activity against Pseudomonas aeruginosa after 16 to 18 hrs by serial dilution method; method in brief: as §1
Staphylococcus aureus = assay: Antibacterial activity against Staphylococcus aureus after 16 to 18 hrs by serial dilution method; method in brief: as §1
Candida albicans = assay: Antifungal activity against Candida albicans after 16 to 18 hrs by serial dilution method; method in brief: as §1

| SMILES | MIC (Escherichia coli) | MIC (Bacillus subtilis) | MIC (Pseudomonas aeruginosa) | MIC (Staphylococcus aureus) | MIC (Candida albicans) |
| --- | --- | --- | --- | --- | --- |
| Clc1ccccc1OCc1nnc2sc(-c3sc4ccccc4c3Cl)nn12 | 6 µg/mL (≈ 13.8 µM) | 6 µg/mL (≈ 13.8 µM) | 6 µg/mL (≈ 13.8 µM) | 6 µg/mL (≈ 13.8 µM) | 6 µg/mL (≈ 13.8 µM) |
| CC1=NN(C(=O)c2sc3ccccc3c2Cl)C(=O)/C1=N/Nc1cc(Cl)ccc1Cl | 6 µg/mL (≈ 12.9 µM) | 6 µg/mL (≈ 12.9 µM) | 6 µg/mL (≈ 12.9 µM) | 12.5 µg/mL (≈ 26.8 µM) | 6 µg/mL (≈ 12.9 µM) |
| O=C(c1sc2ccccc2c1Cl)n1nc(-c2ccc([N+](=O)[O-])s2)cc1-c1ccccc1 | 3 µg/mL (≈ 6.44 µM) | 6 µg/mL (≈ 12.9 µM) | 6 µg/mL (≈ 12.9 µM) | 3 µg/mL (≈ 6.44 µM) | 6 µg/mL (≈ 12.9 µM) |
| O=C(c1sc2ccccc2c1Cl)n1nc(-c2ccc([N+](=O)[O-])s2)cc1-c1ccc(Cl)cc1 | 6 µg/mL (≈ 12 µM) | 6 µg/mL (≈ 12 µM) | 6 µg/mL (≈ 12 µM) | 3 µg/mL (≈ 6 µM) | 3 µg/mL (≈ 6 µM) |
| Clc1ccccc1OCc1nnc(-c2sc3ccccc3c2Cl)o1 | 6 µg/mL (≈ 15.9 µM) | 6 µg/mL (≈ 15.9 µM) | 6 µg/mL (≈ 15.9 µM) | 6 µg/mL (≈ 15.9 µM) | 6 µg/mL (≈ 15.9 µM) |
| Clc1ccc(OCc2nnc(-c3sc4ccccc4c3Cl)o2)c(Cl)c1 | 6 µg/mL (≈ 14.6 µM) | 6 µg/mL (≈ 14.6 µM) | 6 µg/mL (≈ 14.6 µM) | 6 µg/mL (≈ 14.6 µM) | 6 µg/mL (≈ 14.6 µM) |
| CC1=NN(C(=O)c2sc3ccccc3c2Cl)C(=O)/C1=N/Nc1ccccc1 | 6 µg/mL (≈ 15.1 µM) | 6 µg/mL (≈ 15.1 µM) | 6 µg/mL (≈ 15.1 µM) | 6 µg/mL (≈ 15.1 µM) | 6 µg/mL (≈ 15.1 µM) |
| CC1=NN(C(=O)c2sc3ccccc3c2Cl)C(=O)/C1=N/Nc1ccc(C)cc1[N+](=O)[O-] | 6 µg/mL (≈ 13.2 µM) | 6 µg/mL (≈ 13.2 µM) | 6 µg/mL (≈ 13.2 µM) | 6 µg/mL (≈ 13.2 µM) | 6 µg/mL (≈ 13.2 µM) |
| Cc1ccc(OCc2nnc3sc(-c4sc5ccccc5c4Cl)nn23)cc1 | 6 µg/mL (≈ 14.5 µM) | 6 µg/mL (≈ 14.5 µM) | 6 µg/mL (≈ 14.5 µM) | 6 µg/mL (≈ 14.5 µM) | 6 µg/mL (≈ 14.5 µM) |
| CC1=NN(C(=O)c2sc3ccccc3c2Cl)C(=O)/C1=N/Nc1ccc(Cl)cc1C | 6 µg/mL (≈ 13.5 µM) | 6 µg/mL (≈ 13.5 µM) | 6 µg/mL (≈ 13.5 µM) | 6 µg/mL (≈ 13.5 µM) | 6 µg/mL (≈ 13.5 µM) |
| COc1ccc(-c2cc(-c3ccc(Cl)cc3)n(C(=O)c3sc4ccccc4c3Cl)n2)cc1 | 6 µg/mL (≈ 12.5 µM) | 6 µg/mL (≈ 12.5 µM) | 6 µg/mL (≈ 12.5 µM) | 6 µg/mL (≈ 12.5 µM) | 6 µg/mL (≈ 12.5 µM) |
| COc1ccc(-c2cc(-c3ccccc3)n(C(=O)c3sc4ccccc4c3Cl)n2)cc1 | 6 µg/mL (≈ 13.5 µM) | 6 µg/mL (≈ 13.5 µM) | 6 µg/mL (≈ 13.5 µM) | 6 µg/mL (≈ 13.5 µM) | 3 µg/mL (≈ 6.74 µM) |
| OC(Cn1cncn1)(Cn1cncn1)c1ccc(F)cc1F [FLUCONAZOLE] | – | – | – | – | 6 µg/mL (≈ 19.6 µM) |
| NC(=O)N/N=C/c1ccc([N+](=O)[O-])o1 [NITROFURAZONE] | 6 µg/mL (≈ 30.3 µM) | 12.5 µg/mL (≈ 63.1 µM) | 12.5 µg/mL (≈ 63.1 µM) | 12.5 µg/mL (≈ 63.1 µM) | – |
